Assay results reported in publication PMC4203308 (Biomacromolecules, 2013).
Converted amounts (≈) assume the structure as drawn. “And” between values parts separate entries of the source, which are not always exact repeats. Equal values may be shown once. Where no end group is shown, it is not given here.

Key:
S. aureus (29213) = assay: microbe, parasite or virus in culture; format: cell-based, Staphylococcus aureus; settings: for Antimicrobial activity (MIC): 29213, 20 h
S aureus (25923) = assay: microbe, parasite or virus in culture; format: cell-based, Staphylococcus aureus; settings: for Antimicrobial activity (MIC): 25923, 20 h
S. Epidermidis (35984) = assay: microbe, parasite or virus in culture; format: cell-based; settings: for Antimicrobial activity (MIC): 35984, 20 h
in vitro [1] = format: cell-based; settings: human
in vitro [2] = format: in vitro ADME
[3] = system: Staphylococcus aureus (ATCC 25923); assay: Co-culture of bacteria and mammalian cells: effect on bacteria; format: cell-based; settings: A549 monolayer + S. aureus (25923), 20 µM peptide, 6 hours
Peptide aggregation = format: physicochemical
[4] = system: human lung carcinoma A549 cells; assay: Kinetics of peptide-induced cell membrane damage, LIVE/DEAD kit; format: cell-based; settings: LIVE/DEAD dye staining, 120 minutes of incubation
Procedure, shortened: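 A549 cells (freshly trypsinized) seeded at 2 × 10⁴ cells/well in collagen-coated glass chambers, grown overnight in F12K/10% FBS at 37 °C, 5% CO₂. Cells were PBS-washed three times and stained with LIVE/DEAD for 15 min. Test compound was added at a final 10 µM, and confocal images were taken over time (ex 488 nm; em 505–530 nm live, 560 nm dead). Membrane integrity was taken as % green of total green+red pixels.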

[5] = Staphylococcus aureus, 20 h, read-out: Antimicrobial activity (MIC)

| Molecule | MIC (S. aureus (29213); [5]) [µg/mL] | MIC (S aureus (25923); [5]) [µg/mL] | MIC (S. Epidermidis (35984); Staphylococcus epidermidis, 20 h, read-out: Antimicrobial activity (MIC)) [µg/mL] | Antimicrobial activity (MIC) (S. aureus (29213)) [µg/mL] | IC50 at 2 h (in vitro [1]) [µM] | Antimicrobial activity (MIC) (S aureus (25923)) [µg/mL] | Antimicrobial activity (MIC) (S. Epidermidis (35984)) [µg/mL] | estimated half-life in human sera (in vitro [2]) [h] | remaining at 5 h, 10 µM (in vitro [2]; human, serum) [%] | Effect on S. aureus in co-culture (in words) [3] | Size of peptide aggregates (Nanosizer) (Peptide aggregation; PBS pH 7.4, 37 °C, long (> 4–6 hours / overnight) incubation, Zeta nanosizer) | Aggregate formation at acidic pH (in words) (Peptide aggregation; acidic pH, even very high peptide concentrations and long incubation) | Fraction of peptide in solution existing as aggregates (Peptide aggregation; after overnight incubation, PBS pH 7.4, DLS and congo red) | Time for aggregates to dissolve completely at pH 5.5 (Peptide aggregation; solution pH adjusted from physiological pH to pH=5.5 with HCl) [minutes] | Cell lysis reached [4] [%] |
| --- | --- | --- | --- | --- | --- | --- | --- | --- | --- | --- | --- | --- | --- | --- | --- |
| CC1(C)S[C@@H]2[C@H](NC(=O)Cc3ccccc3)C(=O)N2[C@H]1C(=O)O [Penicillin G] | 16 (≈ 47.8 µM) | 1 (≈ 2.99 µM) | 4 (≈ 12 µM) |  |  |  |  |  |  |  |  |  |  |  |  |
| FLGALFKALSKLL [PTP-7] |  |  |  | 8 | 9 | 4 | 8 |  |  |  |  |  |  |  |  |
| FLGALFRALSRLL [CL-1] |  |  |  | 8 |  | 8 | 4 | 8 to 9 | > 95 | only S. aureus were selectively killed | > 2.0 µm and 2.5 µm | unable to form aggregates at acidic pH | 90–95% and ~95% | < 30 | < 100 |
